Source: ChEMBL document CHEMBL1139340, “Synthesis, radiosynthesis, and biological evaluation of carbon-11 and fluorine-18 labeled reboxetine analogues: potential positron emission tomography radioligands for in vivo imaging of the norepinephrine transporter” (J Med Chem, 2009)

What was measured:
Homo sapiens [1] = organism: Homo sapiens; experiment: Selectivity for human NET over human SERT
How it was run: (§1)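 Competition binding in stably transfected cells expressing human transporters: NET vs [3H]nisoxetine and SERT vs [3H]citalopram in HEK-293 cells; DAT vs [125I]RTI-55 in canine kidney cells. Ki as geometric mean of at least three experiments in triplicate; selectivity as ratio of SERT or DAT Ki to NET Ki.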

Homo sapiens [2] = organism: Homo sapiens; experiment: Selectivity for human NET over human DAT; how it was run: as §1
[3] = target: Sodium-dependent noradrenaline transporter (Homo sapiens, UniProt P23975); experiment: Displacement of [3H]nisoxetine from human NET receptor expressed in HEK293 cells; type: cell-based
[4] = target: Sodium-dependent serotonin transporter (Homo sapiens, UniProt P31645); experiment: Displacement of [3H]citalopram from human SERT receptor expressed in HEK293 cells; type: cell-based
How it was run: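 Competition binding against [³H]citalopram in HEK-293 cells stably transfected with human SERT. Ki in nM, geometric mean ± SD of at least three separate experiments, each run in triplicate.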

[5] = target: Sodium-dependent dopamine transporter (Homo sapiens, UniProt Q01959); experiment: Displacement of [125I]RTI-55 from human DAT receptor expressed in canine kidney cells; type: cell-based
How it was run: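 Competition binding against [¹²⁵I]RTI-55 in canine kidney cells stably transfected with human DAT. Ki in nM, geometric mean ± SD of at least three separate experiments, each run in triplicate.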

[6] = Lipophilicity, log P at pH 7.4; type: physicochemical; details: buffer
How it was run: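 Radiotracer (~5–10 μCi) in 2 mL 1-octanol plus 2 mL 0.02 M sodium phosphate buffer, pH 7.4. Vortexed 10 min at room temperature, centrifuged 5 min. 0.5 mL of each layer gamma-counted and decay corrected. log P = log(octanol counts/buffer counts), done three times and averaged.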

Chain of Sodium-dependent noradrenaline transporter (P23975 whole entry): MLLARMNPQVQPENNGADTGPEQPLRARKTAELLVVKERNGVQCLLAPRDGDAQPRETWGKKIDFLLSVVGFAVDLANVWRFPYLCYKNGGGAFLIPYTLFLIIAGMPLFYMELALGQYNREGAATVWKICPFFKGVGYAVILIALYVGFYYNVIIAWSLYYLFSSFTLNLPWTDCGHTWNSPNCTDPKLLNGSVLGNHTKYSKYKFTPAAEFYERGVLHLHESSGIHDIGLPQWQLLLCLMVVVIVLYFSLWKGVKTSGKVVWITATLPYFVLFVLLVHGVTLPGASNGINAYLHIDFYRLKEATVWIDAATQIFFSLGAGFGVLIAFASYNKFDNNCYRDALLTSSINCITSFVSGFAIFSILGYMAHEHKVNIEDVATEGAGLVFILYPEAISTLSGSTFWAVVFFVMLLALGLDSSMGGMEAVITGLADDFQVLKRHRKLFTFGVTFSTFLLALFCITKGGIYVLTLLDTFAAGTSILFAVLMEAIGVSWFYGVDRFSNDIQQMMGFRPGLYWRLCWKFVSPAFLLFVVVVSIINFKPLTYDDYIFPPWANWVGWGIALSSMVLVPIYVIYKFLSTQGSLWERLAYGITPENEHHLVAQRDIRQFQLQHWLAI
Chain of Sodium-dependent dopamine transporter (Q01959 whole entry): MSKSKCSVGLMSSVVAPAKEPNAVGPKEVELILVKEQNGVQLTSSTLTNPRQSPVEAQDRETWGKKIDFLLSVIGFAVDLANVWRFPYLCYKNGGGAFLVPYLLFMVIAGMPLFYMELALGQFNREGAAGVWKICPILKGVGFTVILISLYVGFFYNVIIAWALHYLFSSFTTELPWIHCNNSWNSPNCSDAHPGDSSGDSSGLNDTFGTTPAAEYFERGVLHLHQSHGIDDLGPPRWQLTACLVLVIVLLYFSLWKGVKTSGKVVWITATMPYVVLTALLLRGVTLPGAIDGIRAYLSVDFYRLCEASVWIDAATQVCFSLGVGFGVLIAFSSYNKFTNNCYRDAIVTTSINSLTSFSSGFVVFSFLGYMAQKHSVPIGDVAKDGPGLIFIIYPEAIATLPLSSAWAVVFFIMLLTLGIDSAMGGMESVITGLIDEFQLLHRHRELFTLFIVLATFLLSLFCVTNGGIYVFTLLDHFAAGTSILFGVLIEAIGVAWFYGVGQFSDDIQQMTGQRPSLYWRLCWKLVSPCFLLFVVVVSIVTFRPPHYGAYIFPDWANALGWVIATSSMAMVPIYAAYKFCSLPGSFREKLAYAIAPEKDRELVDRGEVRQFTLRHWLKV
Chain of Sodium-dependent serotonin transporter (P31645 whole entry): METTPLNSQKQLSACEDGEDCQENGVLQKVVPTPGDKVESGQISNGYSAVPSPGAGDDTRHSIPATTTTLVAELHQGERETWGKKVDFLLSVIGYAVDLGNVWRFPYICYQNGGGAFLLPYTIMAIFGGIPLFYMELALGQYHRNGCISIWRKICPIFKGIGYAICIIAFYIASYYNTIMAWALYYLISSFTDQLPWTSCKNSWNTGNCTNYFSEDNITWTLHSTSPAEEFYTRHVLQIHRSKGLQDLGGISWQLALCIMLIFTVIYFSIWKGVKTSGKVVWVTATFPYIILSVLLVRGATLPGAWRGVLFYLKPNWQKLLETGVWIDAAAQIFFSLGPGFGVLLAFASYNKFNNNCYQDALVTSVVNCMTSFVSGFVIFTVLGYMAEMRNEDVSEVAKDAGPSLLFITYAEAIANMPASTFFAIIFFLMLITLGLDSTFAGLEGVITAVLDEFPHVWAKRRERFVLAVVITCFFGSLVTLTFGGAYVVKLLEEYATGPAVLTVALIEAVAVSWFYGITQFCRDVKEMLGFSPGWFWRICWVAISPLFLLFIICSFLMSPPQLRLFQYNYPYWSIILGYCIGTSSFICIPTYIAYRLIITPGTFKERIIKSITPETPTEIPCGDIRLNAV

SMILES | Ratio Ki (Homo sapiens [1]) | Ratio Ki (Homo sapiens [2]) | Ki [3] [nM] | Ki [4] [nM] | Ki [5] [nM] | logD [6]
FCCc1ccccc1O[C@@H](c1ccccc1)[C@@H]1CNCCO1 | 137 | > 2000 | 3.14 | 430 | > 6000 | 2
Cc1ccccc1O[C@@H](c1ccccc1)[C@@H]1CNCCO1 | 92 | 321 | 1.02 | 93 | 327 | 2.04
